Laboratory results: article PMC7720656 (Journal of medicinal chemistry, 2020)
“Also recorded” adds a separate entry of the source. Marks after values point to notes of the source that are not given here.

Assays:
S. aureus ATCC29213 = test: MIC by microdilution, S. aureus ATCC29213; assay type: cell-based, Staphylococcus aureus; conditions: for antibacterial activity in words / antibacterial activity, active / inactive: by MIC with S. aureus ATCC29213; for increase in MIC with added bovine serum albumin: S. aureus ATCC29213
Pharmacokinetics in mice = assay type: in vivo; conditions: for clearance relative to hepatic blood flow: mice
[1] = mice, 10 mg/kg iv; ref Bouley [25]; cited from earlier work
MRSA strain NRS70 = test: Time-kill assays; assay type: cell-based, Staphylococcus aureus; conditions: NRS70, 0.5 to 16 × MIC
Method in brief: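 Cultures of MRSA NRS70 were exposed to the test compound, with a no-antibiotic control tube. At 3, 6, 12 and 24 h, aliquots were plated on LB agar for colony counts, with a detection limit of >50 CFU/mL. A ≥3-log10 drop from the starting inoculum counted as bactericidal. Run in triplicate.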

[2] = plasma protein binding; ref [26]; cited from earlier work
allosteric site of PBP2a = conditions: read-out: Kd for binding to the allosteric site of PBP2a; ref [23]; cited from earlier work
[3] = tested on: S. haemolyticus ATCC 29970; test: MIC against Gram-positive organisms; assay type: cell-based; conditions: Staphylococcus haemolyticus, ATCC29970, read-out: MIC S. haemolyticus ATCC 29970

Row | Structure (SMILES) | antibacterial activity in words (S. aureus ATCC29213) | antibacterial activity, active / inactive (S. aureus ATCC29213) | other results
1 | COc1ccc(C(=O)O)cc1-n1c(/C=C/c2ccc(C#N)cc2)nc2ccccc2c1=O [compound 79] | loss of antibacterial property |  | 
2 | O=C(O)c1cccc(-n2c(/C=C/C3CC3)nc3ccccc3c2=O)c1 [compound 48] | loss of activity |  | 
3 | N#Cc1ccc(CSc2nc3ccccc3c(=O)n2-c2cccc(C(=O)O)c2)cc1 [compound 125] |  |  | increase in MIC with added bovine serum albumin (S. aureus ATCC29213): ≤ 4 fold
4 | N#Cc1ccc(/C=C/c2nc3ccccc3c(=O)n2-c2cccc(S(N)(=O)=O)c2)cc1 [compound 94] |  | active | increase in MIC with added bovine serum albumin (S. aureus ATCC29213): ≤ 4 fold; clearance relative to hepatic blood flow (Pharmacokinetics in mice; 5 mg/kg iv): > 10%
5 | N#Cc1ccc(/C=C/c2nc3ccccc3c(=O)n2-c2cc(C(=O)O)ccn2)cc1 [compound 84] | loss of antibacterial property; also recorded: loss of activity |  | 
6 | O=C(O)c1cccc(-n2c(CCc3ccc(F)cc3)nc3ccccc3c2=O)c1 [compound 115] |  |  | increase in MIC with added bovine serum albumin (S. aureus ATCC29213): ≤ 4 fold
7 | N#Cc1ccc(/C=C/c2nc3ccccc3c(=O)n2-c2cc(C(=O)O)ccc2Cl)cc1 [compound 74] | retained acceptable MIC values | active | 
8 | N#Cc1ccc(/C=C/c2nc3ccccc3c(=O)n2-c2cccc(C(=O)O)c2)cc1 [compound 1, (E)-3-(3-Carboxyphenyl)-2-(4-cyanostyryl)quinazolin-4(3H)-one] | potent activity |  | increase in MIC with added bovine serum albumin (S. aureus ATCC29213): ≤ 4 fold; CL [1]: 6.9 mL/min/kg; time-kill behaviour of compound alone (MRSA strain NRS70): bacteriostatic
9 | N#Cc1ccc(/C=C/c2nc3ccccc3c(=O)n2-c2cc(C(=O)O)ccc2O)cc1 [compound 78] | loss of antibacterial property | inactive | 
10 | N#Cc1ccc(/C=C/c2nc3ccccc3c(=O)n2-c2cc(O)cc(C(=O)O)c2)cc1 [compound 77] |  | inactive | 
11 | N#Cc1ccc(/C=C/c2nc3ccccc3c(=O)n2-c2cccc(C(=O)O)n2)cc1 [compound 83] | loss of antibacterial property; also recorded: loss of activity |  | 
12 | N#Cc1ccc(/C=C/c2nc3ccccc3c(=O)n2-c2cccc(NC(=O)NCCc3cnc[nH]3)c2)cc1 [compound 93] | detrimental to the activity |  | 
13 | C#Cc1ccc(/C=C/c2nc3ccccc3c(=O)n2-c2cccc(C(=O)O)c2)cc1 [compound 57] |  | active | PPB [2]: 99.6 ± 0.04^h %
14 | N#Cc1ccc(/C=C/c2nc3ccccc3c(=O)n2-c2cccc(NC(=O)NCc3cnc[nH]3)c2)cc1 [compound 92] | detrimental to the activity |  | 
15 | C#Cc1ccc(/C=C/c2nc3ccccc3c(=O)n2-c2cccc(S(N)(=O)=O)c2)cc1 [compound 113] |  |  | clearance relative to hepatic blood flow (Pharmacokinetics in mice; 5 mg/kg iv): > 10%
16 | O=C(O)c1cccc(-n2c(/C=C/c3ccc(Cl)cc3)nc3ccccc3c2=O)c1 [compound 58] |  | active | increase in MIC with added bovine serum albumin (S. aureus ATCC29213): ≤ 4 fold
17 | O=C(O)c1cccc(-n2c(/C=C/c3ccc(I)cc3)nc3ccccc3c2=O)c1 [compound 59] |  | active | 
18 | Cc1ccc(C(=O)O)cc1-n1c(/C=C/c2ccc(C#N)cc2)nc2ccccc2c1=O [compound 75] | retained acceptable MIC values | active | 
19 | N#Cc1ccc(/C=C/c2nc3ccccc3c(=O)n2-c2cccc(NC(=O)C(F)(F)F)c2)cc1 [compound 88] |  | active | 
20 | N#Cc1ccc(/C=C/c2nc3ccccc3c(=O)n2-c2cccc(CNC(=O)C(F)(F)F)c2)cc1 [compound 99] |  | active | 
21 | N#Cc1ccc(/C=C/c2nc3ccccc3c(=O)n2-c2cccc(C(=O)O)c2O)cc1 [compound 81] | loss of antibacterial property |  | 
22 | N#Cc1ccc(/C=C/c2nc3ccccc3c(=O)n2-c2cccc(N)c2)cc1 [compound 111] | potent activity |  | 
23 | CCN1CCN(C(=O)N[C@@H](C(=O)N[C@@H]2C(=O)N3[C@@H]2SC(C)(C)[C@@H]3C(=O)O)c2ccccc2)C(=O)C1=O [piperacillin] |  |  | Kd (allosteric site of PBP2a): 400 µM
24 | CC(=O)NS(=O)(=O)c1cccc(-n2c(/C=C/c3ccc(C#N)cc3)nc3ccccc3c2=O)c1 [compound 95] |  | active | 
25 | N#Cc1ccc(/C=C/c2nc3ccccc3c(=O)n2-c2cc(C(=O)O)ccc2C(F)(F)F)cc1 [compound 76] | loss of antibacterial property | inactive | 
26 | N#Cc1ccc(/C=C/c2nc3ccccc3c(=O)n2-c2cc(C(=O)O)ccc2F)cc1 [compound 73, (E)-3-(5-Carboxy-2-fluorophenyl)-2-(4-cyanostyryl)-quinazolin-4(3H)-one] |  | active | increase in MIC with added bovine serum albumin (S. aureus ATCC29213): ≤ 4 fold; MIC [3]: ≤ 4 µg/mL; time-kill behaviour of compound alone (MRSA strain NRS70): bacteriostatic; clearance (Pharmacokinetics in mice; female, ICR, mouse, plasma, iv, 10 mg/kg): 7.7 mL/min/kg; clearance relative to hepatic blood flow (Pharmacokinetics in mice; 10 mg/kg iv): < 10%
